In PMC11410521 (Biochemical pharmacology, 2024):
“And” between values parts separate entries of the source, which are not always exact repeats. Identical values can stand only once. Like-named read-outs stand apart in the source and are kept apart here.

Tests used:
[1] = system: human liver microsomes from six individual liver donors; format: in vitro ADME; conditions: for inhibition of M3 formation in donor HL-109: HL-109: low CYP2C19 activity, high CYP3A activity, no CYP3A5 expression
Summary of the method: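 HLMs from six donors (2 CYP3A5 expressors, 4 non-expressors), 1 mg/mL, were preincubated 10 min with 0.5 μM CYP3cide plus 1 mM NADPH, with a methanol vehicle control. They were diluted 40-fold to 0.025 mg/mL in buffer with 1 mM NADPH, then 2 μM THC was added. Reactions ran 2 min before quench and LC-MS/MS. % activity remaining was normalised to vehicle, in duplicate.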

human FABP1 [2] = molecular target: T1, human FABP1 (Homo sapiens, UniProt P07148); assay: DAUDA displacement assay of cannabinoid binding to FABP1
T1 sequence (P07148 1-127): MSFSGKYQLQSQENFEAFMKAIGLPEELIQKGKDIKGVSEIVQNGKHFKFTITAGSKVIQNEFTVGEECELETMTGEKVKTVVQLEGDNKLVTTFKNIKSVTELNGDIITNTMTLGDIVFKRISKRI
Summary of the method: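 Purified human FABP1, protein quantified by BCA and held on ice in gel filtration buffer with 0.5 mM DTT, titrated with test cannabinoid displacing DAUDA. Fluorescence spectra scanned at 600 nm/min, PMT 800 V. Bound-DAUDA signal extracted by singular value decomposition. Kd from ternary binding model fit; EC50 from three-parameter dose-response fit. Mean ± SD, three days, ≥2 protein batches.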

[3] = Kinetics of THC metabolite formation in pooled human liver microsomes; format: in vitro ADME; conditions: human, pooled human liver microsomes, pooled HLMs 0.1 mg/mL
Summary of the method: (§1)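 Pooled HLMs at 0.1 mg/mL with nominal THC 0.05–5 μM in 100 mM potassium phosphate pH 7.4. After 5 min preincubation at 37 °C, 1 mM NADPH was added and reactions ran 2 min, within time linearity. Quench was acetonitrile/1% formic acid with 11-OH-THC-d3, then LC-MS/MS. Michaelis-Menten fits used bead-measured free THC; linear fits gave CLint,u where saturation was absent. Three days, duplicates.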

[4] = system: pooled human liver microsomes; assay: as above; format: in vitro ADME; conditions: pooled HLMs 0.1 mg/mL; mean ± SD, 3 days
Summary of the method: as §1

CYP2C9 = assay: THC incubations with recombinant CYP2C9 in the presence and absence of FABP1; format: in vitro ADME, human; conditions: human
Summary of the method: (§2)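 Recombinant CYP2C9 (Supersomes) at 1 nM (0.0016 mg/mL microsomal protein), with seven nominal THC concentrations of 10–640 nM in pH 7.4 phosphate buffer, ±20 μM FABP1 added before 5 min preincubation at 37 °C. Started with 1 mM NADPH, 1 min, with a no-NADPH control. Quench was acetonitrile/formic acid with 11-OH-THC-d3, then LC-MS/MS. Km,u and kcat came from Michaelis-Menten fits against free THC; matched pairs, separate days.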

recombinant CYP2C9 = assay: as above; format: in vitro ADME, human; conditions: recombinant CYP2C9, absence of FABP1
Summary of the method: as §2

CYP2C19 = assay: THC incubations with recombinant CYP2C19 in the presence and absence of FABP1; format: in vitro ADME, human; conditions: human
Summary of the method: (§3)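 Recombinant CYP2C19 (Supersomes) at 1 nM (0.013 mg/mL microsomal protein), with nominal THC 0.02–1.0 μM, ±20 μM FABP1 added before 5 min preincubation at 37 °C. Started with 1 mM NADPH, 2 min, with a no-NADPH control, then quench and LC-MS/MS. Matched ±FABP1 pairs. Michaelis-Menten fits against free THC from bead measurements, with a mass-balance calculation when FABP1 was present. Replicates on separate days.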

recombinant CYP2C19 = assay: as above; format: in vitro ADME, human
Summary of the method: as §3

CYP3A4 = assay: THC incubations with recombinant CYP3A4 in the presence and absence of FABP1; format: in vitro ADME, human; conditions: human
Summary of the method: (§4)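 Recombinant CYP3A4 (Supersomes) at 0.625 nM (0.004 mg/mL microsomal protein), with seven nominal THC concentrations of 0.156–3.75 μM, ±20 μM FABP1 added before 5 min preincubation at 37 °C. Started with 1 mM NADPH, 1 min, with a no-NADPH control, then LC-MS/MS. M4 data were fitted to an allosteric sigmoidal model (K0.5, h); other metabolites used Michaelis-Menten fits, against free THC; matched pairs.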

recombinant CYP3A4 = assay: as above; format: in vitro ADME, human
Summary of the method: as §4

[5] = THC unbound fraction in human liver microsome incubations; format: in vitro ADME; conditions: pooled liver microsomes, pH 7.4
Summary of the method: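 Magnetic silica beads (200 μL), washed three times, were pre-equilibrated 30 min on ice with HLM protein at incubation concentration in 0.5 mL buffer. THC was added at each nominal kinetic concentration and incubated 30 min at 37 °C with shaking, then cooled 5 min. Total and supernatant samples were quenched and measured by LC-MS/MS; fu = Cfree/Ctotal.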

[6] = THC unbound fraction in incubations with recombinant CYPs; format: in vitro ADME; conditions: human, recombinant CYP3A4 microsomes (Supersomes), pH 7.4
Summary of the method: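 Magnetic silica beads (50 μL), washed three times, were pre-equilibrated 30 min on ice with recombinant CYP at incubation protein concentration in 0.2 mL buffer. THC was added at each nominal kinetic concentration and incubated 30 min at 37 °C with shaking, then cooled 5 min at room temperature. Total and supernatant THC were measured by LC-MS/MS; fu = Cfree/Ctotal.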

recombinant CYPs = assay: THC metabolite formation by a panel of recombinant CYPs; format: in vitro ADME, human; conditions: 10 μM THC
Summary of the method: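 Individual recombinant CYPs (10 pmol/mL) across a twelve-enzyme panel were preincubated 5 min at 37 °C with 10 μM THC in 100 mM potassium phosphate pH 7.4. Reactions were started with 1 mM NADPH and ran 15 min, then were quenched with acetonitrile/1% formic acid containing 11-OH-THC-d3 and analysed by LC-MS/MS. Relative formation was the metabolite/internal-standard peak-area ratio; peaks below S/N 5 were not quantified.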

[7] = system: human liver microsomes from three individual donors; assay: Impact of FABP1 on THC metabolism in HLMs from individual donors; format: in vitro ADME; conditions: HLM incubations
[8] = cited from earlier work
[9] = system: HLMs and recombinant CYP2C9; conditions: cited from earlier work; for Km: in HLM
human FABP1 [10] = molecular target: T1, human FABP1; conditions: read-out: Kd previously reported; cited from earlier work
[11] = cited from earlier work; remark: listed apart in the source
[12] = recombinant CYP3A4, absence of FABP1, allosteric sigmoidal model
[13] = THC depletion, 500 nM nominal, 0.2% BSA

CCC1(c2ccccc2)NC(=O)N(Cc2ccccc2)C1=O (single isomer, unassigned; (+)) [Benzylnirvanol, (+)-N-3-benzylnirvanol]
inhibition of M3 formation in donor HL-109 [1]: no impact

CCCCC/C=C\C/C=C\C/C=C\C/C=C\CCCC(=O)OC(CO)CO [2AG, 2-arachidonoylglycerol]
EC50 (human FABP1 [2]): 180 ± 20 nM | Kd (human FABP1 [2]): 60 ± 40 nM

CCCCC/C=C\C/C=C\C/C=C\C/C=C\CCCC(=O)NCCO [AEA, anandamide]
EC50 (human FABP1 [2]): 310 ± 140 nM

C=C(C)[C@@H]1CCC(C)=C[C@H]1c1c(O)cc(CCCCC)cc1O [CBD, cannabidiol]
EC50 (human FABP1 [2]): 920 ± 70 nM

Cc1ccc(-c2c(-c3nn(C)c4ncnc(N5CC[C@H](N6CCCCC6)C5)c34)cnn2C)cc1 [CYP3cide]
inhibition of M4 formation in donors without CYP3A5 expression ([1]; CYP3cide 0.5 μM): ~100% | inhibition of M3 formation in donor HL-109 [1]: ~100%

CCCCCc1cc(O)c2c(c1)OC(C)(C)[C@@H]1CCC(C)=C[C@@H]21 [THC, Δ9-tetrahydrocannabinol]
EC50 (human FABP1 [2]): 220 ± 130 nM | Km at 2 min ([3]; Km,unbound of M2 formation, free THC concentrations): > 45 nM | Km at 2 min ([3]; Km,unbound of M3 formation, free THC concentrations): > 45 nM | Km at 2 min ([3]; Km,unbound of M4 formation, no saturation, linear): > 45 nM | Vmax of 11-OH-THC formation [4]: 521 ± 53 pmol/min/mg HLM | Km at 1 min (CYP2C9; recombinant CYP2C9 (Supersomes) with 20 μM FABP1, Km,u + FABP1, 11-OH-THC formation, recombinant CYP2C9, 20 μM FABP1): > 20 nM | Km at 1 min (CYP2C9; recombinant CYP2C9 (Supersomes), Km,u −FABP1, 11-OH-THC formation, recombinant CYP2C9, absence of FABP1): 0.8 nM | Km (recombinant CYP2C9; read-out: Km,u −FABP1, 11-OH-THC formation): 0.77 ± 0.16 nM | kcat −FABP1, 11-OH-THC formation (recombinant CYP2C9): 12 min⁻¹ and 12 ± 0.87 min⁻¹ | Km at 2 min (CYP2C19; recombinant CYP2C19 (Supersomes) with 20 μM FABP1, Km,u + FABP1, 11-OH-THC formation, recombinant CYP2C19, 20 μM FABP1): 5.2 ± 0.64 nM | Km at 2 min (CYP2C19; recombinant CYP2C19 (Supersomes) with 20 μM FABP1, Km,u + FABP1, M3 formation, recombinant CYP2C19, 20 μM FABP1): 4.7 ± 0.72 nM | Km at 2 min (CYP2C19; recombinant CYP2C19 (Supersomes), Km,u −FABP1, 11-OH-THC formation, recombinant CYP2C19, absence of FABP1): 2.2 nM | Km at 2 min (CYP2C19; recombinant CYP2C19 (Supersomes), Km,u −FABP1, M3 formation, recombinant CYP2C19, absence of FABP1): 2.2 nM | kcat + FABP1, 11-OH-THC formation (recombinant CYP2C19; recombinant CYP2C19, 20 μM FABP1): 8.0 ± 2.0 min⁻¹ | kcat −FABP1, 11-OH-THC formation (recombinant CYP2C19; recombinant CYP2C19, absence of FABP1): 14 min⁻¹ and 14 ± 0.68 min⁻¹ | Km at 1 min (CYP3A4; recombinant CYP3A4 (Supersomes) with 20 μM FABP1, Km,u + FABP1, M2 formation, recombinant CYP3A4, 20 μM FABP1): > 20 nM | Km at 1 min (CYP3A4; recombinant CYP3A4 (Supersomes) with 20 μM FABP1, Km,u + FABP1, M4 formation, recombinant CYP3A4, 20 μM FABP1): > 20 nM | Km at 1 min (CYP3A4; recombinant CYP3A4 (Supersomes), Km,u of the other three major metabolites, formed mainly by recombinant CYP3A4/5): > 10 nM | Km at 1 min (CYP3A4; recombinant CYP3A4 (Supersomes), Km,u −FABP1, M2 formation, recombinant CYP3A4, absence of FABP1): 29 ± 19 nM | Km at 1 min (CYP3A4; recombinant CYP3A4 (Supersomes), Km,u −FABP1, M3 formation, recombinant CYP3A4, absence of FABP1): 18 ± 13 nM | M3 formation by recombinant CYP3A4 in the presence of FABP1 (recombinant CYP3A4; 20 μM FABP1): completely abolished | K0.5,u −FABP1, M4 formation (recombinant CYP3A4; [12]): 43 ± 25 nM | hill slope (h), M4 formation (recombinant CYP3A4; [12]): 1.4 ± 0.5 | fraction unbound at 30 min [5]: 0.015 ± 0.001 | fraction unbound at 30 min [6]: 0.15 ± 0.02 | velocity of 11-OH-THC formation by CYP2C9 and CYP2C19 relative to CYP2D6 (recombinant CYPs): ~ 3 fold | velocity of 11-OH-THC formation by CYP2C9 and CYP2C19 relative to other CYPs (recombinant CYPs): > 10 fold | decrease in free concentrations of THC by FABP1 binding ([7]; 2 μM THC, 20 μM FABP1 vs absence): 86% | free THC in the absence of FABP1 ([7]; 2 μM nominal THC): 14 nM | free THC in the presence of FABP1 ([7]; 2 μM nominal THC, 20 μM FABP1): 2 nM | dose recovered in urine and feces ([8]; after iv administration): less than 1% | THC exposure (AUC) in CYP2C9*3/*3 carriers compared to CYP2C9*1/*1 carriers ([8]; after oral dosing): 3 fold | hepatic extraction ratio [8]: around 0.8 | increase of AUC of THC when co-administered with ketoconazole [8]: ~ 80% | contribution of CYP2C9 to THC clearance (fraction metabolized) ([8]; estimated from AUC in CYP2C9 genotypes): about 70% | THC exposure on co-administration of rifampicin ([8]; oral dosing of THC): decreases THC exposure | THC metabolic clearance in pooled HLMs assigned to CYP2C9 [9, 13]: 91% and > 90% | THC metabolic clearance in pooled HLMs assigned to CYP2D6 [9, 13]: 9% | Km ([9]; read-out: unbound Km (Km,u) for 11-OH-formation): 8 nM | Km ([9]; read-out: unbound Km (Km,u) for THC depletion): 7 nM | Kd (human FABP1 [10]): 2900 nM | blood to plasma ratio [11]: 0.67 | plasma protein binding fu ([11]; plasma): 0.01
